Screening data as filed in PubChem BioAssay.
This is a sample that favours compounds with a hit; in the whole collection about 2.4% have one here.
GSTO1 inh – inhibitors of recombinant GSTO1, primary screen, counter-screen for RBBP9 inhibitor project, biochemical, fluorescence polarization | Glutathione S-transferase omega-1 (Homo sapiens), P78417 | activity-based probe fluorescence polarization | inhibition, % at 5.96 µM | 300,000 compounds, 1.1% hits;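 active means inhibition above the campaign mean inhibition plus 3 SD, cut at about 35% in these data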
TDP2 inh – human TDP2 enzyme inhibitors, primary screen, biochemical, epi absorbance, recombinant enzyme | Tyrosyl-DNA phosphodiesterase 2 (Homo sapiens), O95551 | T5PNP hydrolysis, p-nitrophenol absorbance 415 nm | inhibition, % at 12.8 µM | 370,000 compounds, 0.34% hits;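 active means inhibition above the mean of all tested compounds plus 3 SD, set per campaign, cut at about 25% in these data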
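Material: recombinant human TDP2; quantity: TDP2 enzyme at 120 nM final; medium: Tris-HCl pH 7.5 with MgCl2; compound: single concentration, 12.8 µM nominal, with 1% DMSO; incubation: 2 h enzyme incubation at 37 °C; signal: epi absorbance; measure: percent inhibition; benchmarks: high control without enzyme, low control DMSO plus TDP2; repeats: singlicate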
TCR CD3 inh – inhibitors of human TCR-CD3 interaction, primary screen, biochemical, fluorescence, TAMRA-labeled TCR probe. 360,000 compounds, 0.37% hits. inhibition, % at 9.4 µM. T-cell receptor (TCR); in the data active means inhibition above about 19%;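 further: recombinant mutant TCR 2C K166C tagged with TAMRA read by polarization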
Apaf-1 inh – inhibitors of human Apaf-1 apoptosome, primary screen, biochemical, DEVD-Rh110 fluorescence, uHTS; inhibition, % at 20 µM; 330,000 compounds, 0.71% hits; Apoptotic protease-activating factor 1 (Homo sapiens), O14727; reconstituted apoptosome caspase-3 activity; AID 489030, 2010; active means inhibition of at least 40% at 20 µM
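Material: cell-free apoptosome with Apaf-1, procaspase-3 and caspase-9; Buffer or medium: Hepes pH 7.5 with detergent and BSA; Reagent: cytochrome c trigger plus (Z-DEVD)2-Rh110 caspase-3 substrate; Times: compound with Apaf-1, dATP, procaspase-3 30 min, then 50 min reaction, room temperature; Technique: Rh110 fluorescence intensity.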
SIAE inh – human SIAE inhibitors, primary screen, biochemical, fluorescence polarization, FP-Rh probe, 1536-well HTS; SIAE FP-Rh probe binding; inhibition, % at 9.66 µM; 370,000 compounds, 0.69% hits; AID 1053197, 2014;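 active means inhibition above a cutoff: mean of compounds within the control limits plus 3 SD of those, cut at about 17% in these data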
PAD4 inh – human PAD4 inhibitors, primary screen, biochemical, fluorescence polarization, 1536-well format; Protein-arginine deiminase type-4 (Homo sapiens), Q9UM07; recombinant PAD4, RCA probe fluorescence polarization; inhibition, % at 6.36 µM; 330,000 compounds, 0.41% hits;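 active means percent inhibition above a cutoff equal to the mean of all tested compounds plus 3 SD, cut at about 15% in these data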
Target sequence (Q9UM07 whole entry, looked up): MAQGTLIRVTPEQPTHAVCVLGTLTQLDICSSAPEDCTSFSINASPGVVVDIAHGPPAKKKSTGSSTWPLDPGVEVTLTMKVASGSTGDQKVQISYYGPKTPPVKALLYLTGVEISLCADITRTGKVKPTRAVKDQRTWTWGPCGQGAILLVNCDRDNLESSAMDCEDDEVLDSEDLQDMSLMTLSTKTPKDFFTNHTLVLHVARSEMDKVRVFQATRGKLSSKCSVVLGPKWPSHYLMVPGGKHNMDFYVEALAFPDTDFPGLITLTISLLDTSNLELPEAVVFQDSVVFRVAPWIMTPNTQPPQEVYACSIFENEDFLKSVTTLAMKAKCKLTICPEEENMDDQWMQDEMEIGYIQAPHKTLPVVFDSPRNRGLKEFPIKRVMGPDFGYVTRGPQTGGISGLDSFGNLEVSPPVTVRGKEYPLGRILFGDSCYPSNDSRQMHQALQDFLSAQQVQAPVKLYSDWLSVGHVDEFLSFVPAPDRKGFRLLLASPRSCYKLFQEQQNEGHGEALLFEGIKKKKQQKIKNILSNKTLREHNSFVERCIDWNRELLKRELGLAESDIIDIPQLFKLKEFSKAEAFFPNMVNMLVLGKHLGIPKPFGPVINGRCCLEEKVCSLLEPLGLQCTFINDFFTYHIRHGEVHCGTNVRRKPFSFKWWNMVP
Apaf-1 inh conf2 – Apaf-1 inhibitors, single-dose retest, confirmation, biochemical, fluorescence, DEVD-Rh110, 20 µM | shares compounds with Apaf-1 inh | reconstituted apoptosome, caspase-3 DEVD-Rh110 fluorescence | inhibition, % at 20 µM | 1,800 compounds, 25% hits;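 active means mean inhibition of at least 40% at 20 µM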
Rh110 interf inh – Rh110 fluorescence interference by putative Apaf-1 inhibitors, confirmation, artefact control for Apaf-1 inhibitor project, biochemical, 20 µM. 1,800 tested, under 10 active. quenched caspase reaction. activation (fluorescence interference), % at 20 µM. shares compounds with Apaf-1 inh;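 active means signal rise of 40% or more at 20 µM, treated as a fluorescence artifact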
Fluor interf inh – fluorescence interference of Apaf-1 inhibitor hits, dose response, artefact control for Apaf-1 inhibitor project | IC50, µM | 460 tested, under 10 active | fluorescence interference counterscreen, Apaf-1 assay format | shares compounds with Apaf-1 inh; call rule not given here
Large screens that a line does not name were inactive (follow-up assays come after a bar, where shown).

C#CCOCCOCCOCCNc1nc(N2CCOCC2)nc(N2CCN(C(=O)CCCCCCCCCCNC(=O)[C@H](CO)n3cc(CCCSC)nn3)CC2)n1	none
COc1ccc2c(c1)Cc1sc(NC(=O)c3cccs3)nc1-2	Apaf-1 inh 86.8 | Apaf-1 inh conf2 43.6 | Rh110 interf inh inactive | Fluor interf inh inactive
Nc1c(C(=O)NCc2ccco2)c2nc3ccccc3nc2n1CCc1ccccc1F	Apaf-1 inh 61 | Apaf-1 inh conf2 inactive | Rh110 interf inh inactive
CC(C)(C)c1ccc(OCCOc2ccc(C(C)(C)C)cc2NC=O)c(NC=O)c1	Apaf-1 inh 41 | Apaf-1 inh conf2 inactive | Rh110 interf inh inactive
CC(C)CCCNc1nc(N2CCOCC2)nc(N2CCOCC2)n1	none
COc1cccc(C2C(C(=O)Nc3nc4ccccc4s3)=C(C)NC3=C2C(=O)CC(C)(C)C3)c1OC (stereo not drawn)	none
O=C1c2ccccc2-c2nnc(-c3ccc(O)cc3)cc21	Apaf-1 inh 90.7 | Apaf-1 inh conf2 inactive | Rh110 interf inh inactive
COc1ccc(OCCC(=O)OCC(=O)NCc2ccco2)cc1	none
COc1ccc(S(=O)(=O)Oc2ccc3cccc(N)c3c2)cc1	Apaf-1 inh 88.0 | Apaf-1 inh conf2 inactive | Rh110 interf inh inactive
CCC[C@@H](CN1CCC[C@H]1CN1C(N)=NC[C@@H]1Cc1ccccc1)N1C[C@@H]([C@H](C)CC)N(CCCC2CCCC2)C1=N	Apaf-1 inh 77 (no result: GSTO1 inh, TDP2 inh, TCR CD3 inh, SIAE inh) | Apaf-1 inh conf2 inactive | Rh110 interf inh inactive
O=C(COC(=O)Cc1c(Cl)cccc1Cl)Nc1ccccc1-c1ccccc1	none
O=C(CSc1ccc(Cl)cc1)Nc1cccc(NC(=O)c2ccco2)c1	none
Nc1ccc2cn[nH]c2c1	Apaf-1 inh 52.4 | Apaf-1 inh conf2 inactive | Rh110 interf inh inactive
Cc1ccc(C)c2[nH]c(=O)c(C(c3nnnn3Cc3ccco3)N3CCc4ccccc4C3)cc12 (stereo not drawn)	Apaf-1 inh 71 | Apaf-1 inh conf2 inactive | Rh110 interf inh inactive
CCOC(=O)Nc1ccc(NCc2ccc(F)cc2)nc1N	Apaf-1 inh 96.2 | Apaf-1 inh conf2 52.7 | Rh110 interf inh inactive | Fluor interf inh inactive
CC(C)n1cnc2c(N(C)c3ccccc3)nc(N(CCN(C)C)Cc3ccccc3)nc21	Apaf-1 inh 44.0 | Apaf-1 inh conf2 inactive | Rh110 interf inh inactive
CN1CCc2c(C#N)c(N3CCCCC3)nc(NCc3ccccc3)c2C1	Apaf-1 inh 52.0 | Apaf-1 inh conf2 inactive | Rh110 interf inh inactive
COCCNc1nc(NCCNC(C)=O)c2sc(-c3ccccc3)cc2n1	none (no result: GSTO1 inh, Apaf-1 inh, PAD4 inh)
Cc1ccc(S(=O)(=O)Nc2ccc(O)c3ncccc23)cc1	none
COc1cc(/C=C2/C(=O)N(c3ccc(Br)cc3)N=C2C)cc(OC)c1OC	Apaf-1 inh 94 (no result: GSTO1 inh, TDP2 inh, TCR CD3 inh, SIAE inh, PAD4 inh) | Apaf-1 inh conf2 inactive | Rh110 interf inh inactive
COc1cc(C(=O)N2CCN(c3cccc(C)c3C)CC2)ccc1OCC(=O)N1CCOCC1	Apaf-1 inh 50.8 (no result: GSTO1 inh) | Apaf-1 inh conf2 inactive | Rh110 interf inh inactive
COc1cccc(NC(=O)CN(C)C(=O)CC2Sc3ccccc3NC2=O)c1 (stereo not drawn)	none (no result: GSTO1 inh)
O=C1c2ccccc2-c2nnc(-c3ccc(F)cc3)cc21	Apaf-1 inh 78.2 | Apaf-1 inh conf2 inactive | Rh110 interf inh inactive
Cc1cc(C(=O)CN2C(=O)CN(C)C2=O)c(C)n1-c1cccc(S(=O)(=O)N2CCOCC2)c1	none
CCC1=C(OC(=O)N(CC)CC)N2C(=O)OC(=NCC(=O)OC)[C@]2(C)[C@H]2C1=CC[C@H]1C(=O)N(CC(=O)OC)C(=O)[C@H]12	none
CC1OC23CCCCC2C(C#N)(C(=N)O3)C1(C#N)C#N (stereo not drawn)	none
COC(=O)c1ccccc1NC(=S)NC(=O)COc1ccccc1	none
COC(=O)CN1C(=O)[C@H]2[C@@H](c3ccc(C)o3)N3C(=O)CN(Cc4ccccc4)C(=O)[C@@]3(C)[C@H]2C1=O	none
O=C(Nc1ccc2nsnc2c1)N1CCCCC1	Apaf-1 inh 73 | Apaf-1 inh conf2 inactive | Rh110 interf inh inactive
CC(=O)N(/N=C1\Sc2ccccc2C1=O)c1ccc(C)cc1C	Apaf-1 inh 43 | Apaf-1 inh conf2 inactive | Rh110 interf inh inactive
CCOc1ccccc1N=C1SC(CC(=O)Nc2ccc(OC)cc2OC)C(=O)N1CCC1=CCCCC1 (stereo not drawn)	none
COc1ccc(-c2noc(N3CCC(C(=O)N(C)c4ccccc4C)CC3)n2)cc1	none
O=C(c1ccc([N+](=O)[O-])o1)N(Cc1nnc(-c2ccccc2Cl)o1)C1CC1	Apaf-1 inh 51 (no result: GSTO1 inh) | Apaf-1 inh conf2 41 | Rh110 interf inh inactive | Fluor interf inh inactive
COc1ccccc1-c1c(C#N)c(N)nc2c1CCc1ccccc1-2	Apaf-1 inh 96 | Apaf-1 inh conf2 inactive | Rh110 interf inh inactive
O=C(NC(c1ccc2ccccc2n1)c1cccs1)C1CCN(Cc2cccc(C(F)(F)F)c2)CC1 (stereo not drawn)	none (no result: GSTO1 inh, Apaf-1 inh, PAD4 inh)
O=S(=O)(Nc1cnc2ccccc2c1)N1CCCCCC1	none
O=C(CC1CCCCC1)NCc1nc(-c2ccccc2)no1	none
COc1ccc(-n2nc(C(=O)NCC(=O)NC3CCCC(C)C3C)c3ccccc3c2=O)cc1 (stereo not drawn)	Apaf-1 inh 51 | Apaf-1 inh conf2 inactive | Rh110 interf inh inactive
CCCCC(=O)NC(c1cccs1)c1cc(Cl)c2cccnc2c1O (stereo not drawn)	none
COc1ccc(NC(=O)C[C@H]2C(=O)N(C3CCCCC3)C[C@@H]2c2ccccc2)cc1	none (no result: GSTO1 inh, Apaf-1 inh, PAD4 inh)
CCN(CC)c1nc2c(c(=O)[nH]c(=O)n2C)n1Cc1ccccc1	none
C[C@@H](CO)NC(=O)[C@H]1O[C@@H](n2ccc(=O)[nH]c2=O)[C@H](O)[C@@H]1O	none (no result: GSTO1 inh, Apaf-1 inh, PAD4 inh)
O=C(C[n+]1cccc(C(=O)N/N=C/c2ccc(Br)cc2)c1)c1ccccc1	Apaf-1 inh 50 (no result: GSTO1 inh) | Apaf-1 inh conf2 inactive | Rh110 interf inh inactive
CC(C)C[C@@H](C(=O)NC1CCN(Cc2ccccc2)CC1)N1C(=O)N2CCc3c([nH]c4ccccc34)[C@@]2(C)C1=O	Apaf-1 inh 45 | Apaf-1 inh conf2 inactive | Rh110 interf inh inactive
